Experiment [1] relates to THP-1. Description: Antiinflammatory activity in human THP1 cells assessed as suppression of LPS and TiO2-induced IL-6 production at 10 uM after 24 hrs by induced inflammasome assay. It counts as functional, cell-based. In outline:
(§1)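 THP-1 cells stimulated with bacterial LPS plus titanium dioxide (TiO2) to drive proinflammatory cytokine output and NLRP3 inflammasome assembly. Compounds were added to the induced cells, and IL-6, IL-33, TNF-α and IL-1β production was then measured.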

The test system of experiment [2] is THP-1. Description: Antiinflammatory activity in human THP1 cells assessed as suppression of LPS and TiO2-induced IL-33 production at 10 uM after 24 hrs by induced inflammasome assay. It counts as functional, cell-based. In outline: as §1
A short description of experiment [3]: (§2) Antiinflammatory activity in human THP1 cells assessed as suppression of LPS and TiO2-induced TNF-alpha production at 10 uM after 24 hrs by induced inflammasome assay. Type of experiment: functional, THP-1. In outline:
as §1

The nature of experiment [4]: (§3) Antiinflammatory activity in human THP1 cells assessed as suppression of LPS and TiO2-induced IL-1beta production at 10 uM after 24 hrs by induced inflammasome assay. Type of experiment: functional, THP-1. Put shortly: as §1
The next experiment deals with T1, Caspase-1 (Homo sapiens, UniProt P29466).
T1 sequence (P29466 whole entry): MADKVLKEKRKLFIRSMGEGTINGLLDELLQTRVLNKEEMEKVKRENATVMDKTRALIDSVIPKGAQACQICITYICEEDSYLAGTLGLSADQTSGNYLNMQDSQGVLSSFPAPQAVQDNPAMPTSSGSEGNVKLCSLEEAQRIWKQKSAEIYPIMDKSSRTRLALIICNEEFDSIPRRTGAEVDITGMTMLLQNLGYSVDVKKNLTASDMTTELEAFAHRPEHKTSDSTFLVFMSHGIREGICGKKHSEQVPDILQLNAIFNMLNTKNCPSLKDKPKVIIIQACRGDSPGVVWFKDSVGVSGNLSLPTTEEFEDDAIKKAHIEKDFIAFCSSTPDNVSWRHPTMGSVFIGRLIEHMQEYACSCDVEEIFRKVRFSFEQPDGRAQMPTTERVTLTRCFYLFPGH
Description: Inhibition of caspase-1 (unknown origin).

The next experiment concerns the target Stromelysin-1 (Homo sapiens, UniProt P08254). Put plainly: Inhibition of MMP-3 (unknown origin).
Experiment [5] in a line: Cytotoxicity against human MOLT4 cells after 72 hrs by Alamar Blue viability assay. It counts as functional. The note with it: MOLT-4, 72 h.
The nature of experiment [6]: Cytotoxicity against human RPMI8226 cells after 72 hrs by Alamar Blue viability assay. Type of experiment: functional. The following applies: RPMI-8226, 72 h.
Experiment [7] deals with SR. Put plainly: Cytotoxicity against human SR cells after 72 hrs by Alamar Blue viability assay. Type of experiment: functional. For orientation: Alamar Blue is a resazurin reagent that responds to reducing activity.
Experiment [8] can be described thus: Cytotoxicity against human LOXIMVI cells after 72 hrs by Alamar Blue viability assay. Type of experiment: functional. The note with it: LOX IMVI.
Experiment [9] concerns CCRF-CEM. Put plainly: Cytotoxicity against human CCRF-CEM cells after 72 hrs by Alamar Blue viability assay. It counts as functional.
For experiment [10], the system named is Y79. Description: Cytotoxicity against human Y79 cells after 72 hrs by Alamar Blue viability assay. Type of experiment: functional, cell-based. The note with it: Y79, 72 h.
Experiment [11] in a line: (§4) Cytotoxicity against human MOLT4 cells after 96 hrs by Hoechst-staining based nuclei image analysis. Type of experiment: functional. The note with it: MOLT-4, 96 h.
A short description of experiment [12]: (§5) Cytotoxicity against human RPMI8226 cells after 96 hrs by Hoechst-staining based nuclei image analysis. It counts as functional. The following applies: RPMI-8226, 96 h.
Experiment [13] relates to SR. Description: Cytotoxicity against human SR cells after 96 hrs by Hoechst-staining based nuclei image analysis. Type of experiment: functional.
The subject of experiment [14] is CCRF-CEM. Put plainly: Cytotoxicity against human CCRF-CEM cells after 96 hrs by Hoechst-staining based nuclei image analysis. It counts as functional.
The subject of experiment [15] is Y79. Put plainly: Cytotoxicity against human Y79 cells after 96 hrs by Hoechst-staining based nuclei image analysis. The note with it: Y79, 96 h. It counts as functional, cell-based.
Experiment [16] has as its system THP-1. The experiment is described as §2. Type of experiment: functional. In outline:
as §1

Experiment [17] relates to THP-1. The experiment is described as §3. It counts as functional. Put shortly: as §1
Experiment [18] relates to THP-1. Description: Antiinflammatory activity against human THP1 cells assessed as suppression of LPS and TiO2-induced IL-6 production at 100 uM after 24 hrs by induced inflammasome assay. It counts as functional, cell-based. In outline:
as §1

In experiment [19] the test system is THP-1. Put plainly: Antiinflammatory activity against human THP1 cells assessed as suppression of LPS and TiO2-induced IL-33 production at 100 uM after 24 hrs by induced inflammasome assay. It counts as functional, cell-based. Put shortly: as §1
The test system of experiment [20] is THP-1. Description: Antiinflammatory activity against human THP1 cells assessed as suppression of LPS and TiO2-induced TNF-alpha production at 100 uM after 24 hrs by induced inflammasome assay. It counts as functional, cell-based. In outline: as §1
The subject of experiment [21] is THP-1. Description: Antiinflammatory activity in human THP1 cells assessed as suppression of LPS and TiO2-induced IL-1beta production at 100 uM after 24 hrs by induced inflammasome assay. It counts as functional, cell-based. Put shortly:
as §1

Experiment [22] concerns MOLT-4. Description: Cytotoxicity against human MOLT4 cells at 1 to 10 uM after 72 hrs by Alamar Blue viability assay. It counts as functional, cell-based.
Experiment [23] deals with RPMI-8226. Put plainly: Cytotoxicity against human RPMI8226 cells at 1 to 10 uM after 72 hrs by Alamar Blue viability assay. Type of experiment: functional, cell-based.
The test system of experiment [24] is SR. Description: Cytotoxicity against human SR cells at 1 to 10 uM after 72 hrs by Alamar Blue viability assay. It counts as functional, cell-based.
Experiment [25] deals with LOX IMVI. Description: Cytotoxicity against human LOXIMVI cells at 1 to 10 uM after 72 hrs by Alamar Blue viability assay. Type of experiment: functional, cell-based.
Experiment [26] has as its system CCRF-CEM. Put plainly: Cytotoxicity against human CCRF-CEM cells at 1 to 10 uM after 72 hrs by Alamar Blue viability assay. Type of experiment: functional, cell-based.
Experiment [27] deals with MOLT-4. The experiment is described as §4. Type of experiment: functional.
In experiment [28] the test system is RPMI-8226. Described as §5. Type of experiment: functional.
In experiment [29] the test system is LOX IMVI. Put plainly: Cytotoxicity against human LOXIMVI cells after 96 hrs by Hoechst-staining based nuclei image analysis. It counts as functional.

Experimental findings from ChEMBL document CHEMBL3758076, “Azaphilones from an Acid Mine Extremophile Strain of a Pleurostomophora sp” (J Nat Prod, 2015) are described below.

Broadly, the IC50 is the point on the concentration scale where inhibition reaches its midpoint. The GI50 is the concentration giving 50% growth inhibition. A lower GI50 goes with greater sensitivity of the cells.

Active and inactive are the calls of the source. The calls are words filed in the database; no cut-off is given here.

Sequence of Stromelysin-1 (P08254 whole entry): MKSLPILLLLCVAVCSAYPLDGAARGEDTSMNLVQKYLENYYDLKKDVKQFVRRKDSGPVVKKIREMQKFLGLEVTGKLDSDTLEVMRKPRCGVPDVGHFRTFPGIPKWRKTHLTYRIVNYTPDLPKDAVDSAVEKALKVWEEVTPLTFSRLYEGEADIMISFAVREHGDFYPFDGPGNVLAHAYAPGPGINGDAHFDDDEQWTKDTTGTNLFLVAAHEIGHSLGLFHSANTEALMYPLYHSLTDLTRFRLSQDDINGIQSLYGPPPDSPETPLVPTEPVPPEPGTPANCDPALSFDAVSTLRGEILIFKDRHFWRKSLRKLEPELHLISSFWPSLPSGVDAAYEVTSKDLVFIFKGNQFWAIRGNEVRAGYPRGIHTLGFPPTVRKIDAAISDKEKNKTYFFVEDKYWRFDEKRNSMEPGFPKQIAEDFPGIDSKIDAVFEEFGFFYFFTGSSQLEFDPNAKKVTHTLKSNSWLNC

For the compound `CCCCCCCCCC(=O)[C@@]12O[C@@]13C1=COC(C[C@H](C)O)=CC1=CC(=O)[C@]3(C)OC2=O`, the result with THP-1 [1] and in the experiment with THP-1 [2] was Active. Besides, the Activity in experiment [3] and in experiment [4] was 95% each time. Moreover, the IC50 on Caspase-1 turned out to be 25 µM; at Stromelysin-1, 15 µM; in the experiment on Y79 [10] it was 1.1 µM; with Y79 [15], 1.1 µM. The GI50 (in experiment [5]; in experiment [6]; in the experiment with SR [7]; in experiment [8]; in [11]; in experiment [12]) was 10 µM in each case. Further, the GI50 in the experiment with SR [13] turned out to be 10 µM. The GI90 in the experiment on CCRF-CEM [9] and with CCRF-CEM [14] was 10 µM each time.

Consider `CCCCCCCCCC(=O)[C@@H]1C(=O)O[C@@]2(C)C(=O)C=C3C=C(C[C@H](C)O)OC=C3[C@@H]12`, for which the result with THP-1 [1], in the experiment with THP-1 [2], with THP-1 [16], in the experiment with THP-1 [17], with MOLT-4 [22] and in the experiment with RPMI-8226 [23] was inactive. In addition, the result in the experiment with SR [24], in the experiment with LOX IMVI [25], in the experiment on CCRF-CEM [26], with MOLT-4 [27], in the experiment on RPMI-8226 [28] and in the experiment on SR [13] was inactive. The result in the experiment with LOX IMVI [29] was inactive. For the same compound, the outcome in the experiment with THP-1 [18], with THP-1 [19], with THP-1 [20] and with THP-1 [21] was Active. Besides, the IC50 was determined as 150 µM against Caspase-1 and 130 µM against Stromelysin-1.

For the compound `CCCCCCCCCC(=O)C1=C2C=C3C=C(C[C@H](C)O)N(CCO)C=C3C(=O)[C@]2(C)OC1=O`, the IC50 is 50 µM on Caspase-1 and 45 µM on Stromelysin-1.

As for `CCCCCCCCCC(=O)C[C@@H]1C2=COC(C[C@H](C)O)=CC2=CC(=O)[C@]1(C)O`, the outcome with MOLT-4 [22], in the experiment on RPMI-8226 [23], in the experiment with SR [24], with LOX IMVI [25], with CCRF-CEM [26] and in the experiment with MOLT-4 [27] was inactive. Also, the outcome in the experiment on RPMI-8226 [28], in the experiment with SR [13] and in the experiment on LOX IMVI [29] was inactive.
